Consider seven molecules from ChEMBL document CHEMBL4339218, “Discovering New Casein Kinase 1d Inhibitors with an Innovative Molecular Dynamics Enabled Virtual Screening Workflow” (ACS Med Chem Lett, 2019).

Molecules are shown by their SMILES.

Assay [1] concerns the target T1, Casein kinase I isoform delta (Homo sapiens, UniProt P48730). Put plainly: Inhibition of CSNK1D (unknown origin) at 1 uM using CSNK1D/Ser/Thr 11 peptide incubated for 1 hr by FRET based Z'-LYTE assay relative to untreated control. The method, boiled down:
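Single-point test at 1 μM ligand, in duplicate, reported as mean ± SD. Coupled-enzyme FRET readout in which a development protease cleaves only nonphosphorylated peptide. Development reagent B (1:16) then added. Coumarin/fluorescein emission ratio read after 400 nm excitation.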
Target sequence in this assay (P48730 whole entry, looked up, canonical isoform): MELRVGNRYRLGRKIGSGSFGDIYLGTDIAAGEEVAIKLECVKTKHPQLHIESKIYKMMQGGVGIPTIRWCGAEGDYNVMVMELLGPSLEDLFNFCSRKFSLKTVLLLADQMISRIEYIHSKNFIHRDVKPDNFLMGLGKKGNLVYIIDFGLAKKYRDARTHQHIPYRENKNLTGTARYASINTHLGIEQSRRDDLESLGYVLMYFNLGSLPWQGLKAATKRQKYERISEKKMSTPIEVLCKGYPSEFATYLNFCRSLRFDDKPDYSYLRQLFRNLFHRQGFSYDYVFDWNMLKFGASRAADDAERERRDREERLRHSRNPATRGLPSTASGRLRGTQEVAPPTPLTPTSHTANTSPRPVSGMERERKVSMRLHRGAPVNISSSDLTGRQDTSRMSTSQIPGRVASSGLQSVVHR

The target in assay [2] is T1, Casein kinase I isoform delta. Kind of assay: Inhibition of CSNK1D (unknown origin) using CSNK1D/Ser/Thr 11 peptide incubated for 1 hr by FRET based Z'-LYTE assay. The method, boiled down: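 Full dose–response curve used for IC50. Duplicates, averaged with SD. Protease development reagent B (1:16) then added. Phosphorylation taken from the donor coumarin/acceptor fluorescein emission ratio at 400 nm excitation.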
Target sequence in this assay (P48730 whole entry, canonical isoform): as the sequence (P48730 whole entry, looked up, canonical isoform) above

For orientation: inhibition means the relative decrease from the control value, in per cent. Low values mean a weak effect, high ones a strong effect. A word on the IC50: it is the concentration that inhibits the measured activity by half. A higher IC50 goes with weaker potency.

On to `CNC(=O)c1ccc2[nH]nc(-c3cccc(C(=O)Nc4cc(-c5ccccn5)n[nH]4)c3)c2c1`, for which the inhibition in assay [1] came out at 57%.
In turn, `CN(C)Cc1n[nH]c(-c2ccc3[nH]nc(-c4cccc(C(=O)Nc5ccc(F)cc5)c4)c3c2)n1` gave an IC50 in assay [2] of 0.134 µM. For the same molecule, in assay [1], the inhibition was determined as 99%.
For `CNC(=O)c1ccc2[nH]nc(-c3cccc(C(=O)NCc4cccc5ccccc45)c3)c2c1` the same measures were 0.354 µM and 80%.
For `C[C@@H](NC(=O)c1ccc2[nH]nc(-c3cccc(NS(C)(=O)=O)c3)c2c1)c1ccccc1` the same measures were 1.03 µM and 66%.
For `CNC(=O)c1ccc2[nH]nc(-c3cccc(C(=O)NCc4cnc(C)nc4N)c3)c2c1`, in assay [1], the inhibition came out at 92%.
In the case of `Fc1ccc(-c2n[nH]c3ccc(-c4n[nH]c(CN5CCCC5)n4)cc23)cc1`, 0.848 µM corresponded to half-maximal inhibition in assay [2] (IC50). The inhibition in assay [1] was determined as 53%.
`O=C1CCCN1Cc1nnc(-c2ccc3[nH]nc(-c4ccc(F)cc4)c3c2)[nH]1`: the inhibition in assay [1] stood at 25%.
